Assay results: the RNAGym collection of RNA variant scans (doi:10.1126/science.aae0568)
Variants at the floor of the assay were thinned out.

B1: tRNA (parent)
chain: GUUCCGUUGGCGUAAUGGUAACGCGUCUCCCUCCUAAGGAGAAGACUGCGGGUUCGAGUCCCGUACGGAACG

Variants of: B1
Test: yeast fitness relative to wild type (ratio to wild type); higher = fitter; tRNA-Arg(CCU), competitive growth, 37 C, YPD
How it was run: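 Changes in genotype frequencies gave Darwinian fitness relative to wild type. Frequencies were read by 100-nucleotide paired-end sequencing of gene amplicons before and after pooled Saccharomyces cerevisiae strains, carrying tRNA-Arg(CCU) gene variants at the native locus, were competed in YPD at 37°C for 24 hours in six replicates. A genotype was kept only with ≥ 100 starting reads, and estimates < 0.5 were set to 0.5.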

Variant | yeast fitness
G6A A20C G23C C27A | ≤ 0.5
G6A C49U G58A A69C | 0.605
G6A C11G A21C C22G C30G A45U | ≤ 0.5
G6A C22U A37G G68A A69G | ≤ 0.5
G6A C29G A69C | ≤ 0.5
G6A C34U A40G G68A | ≤ 0.5
C5U U13A G38C U47G C62U | ≤ 0.5
G6A C11A A40G | ≤ 0.5
G6A C27G C34G A65C | ≤ 0.5
C5U U16G A43G G67C | ≤ 0.5
G6A C27G A36C A42C A57U U64A A70C | ≤ 0.5
G6A A40G | 0.842
C5U U64A G67U | ≤ 0.5
G6A C11A C46G | ≤ 0.5
G6A A15C C22G A43C G50A | ≤ 0.5
C5U U26A G48C A57G | ≤ 0.5
G6A C34G A37G G67U | ≤ 0.5
G6A A14U A15U C31G | 0.668
G6A | 0.965
G6A C24U U59C A69C | ≤ 0.5
G6A A57U G68U A70G | ≤ 0.5
G6A C24U U54G A65U | ≤ 0.5
G6A C29A A37U G67C | ≤ 0.5
C5U U32G A36U | ≤ 0.5

Variant | yeast fitness
G6A C27A C30U G41C A43U C49A | 0.52
G6A C62G | 0.827
G6A A14G C31U A36G | ≤ 0.5
G6A C24U G58A | 0.67
G6A C33G C34G C60A A69U | ≤ 0.5
G6A A65C | 0.945
G6A C24U U32G A40U | ≤ 0.5
G6A G9A C29U C46U G67C | ≤ 0.5
G6A C30G G67C | ≤ 0.5
G6A A36U C49G C62U | ≤ 0.5
C5U U32C C33U C62U A65G | ≤ 0.5
G6A C34A A40U | 0.556
G6A C27G C31G G50A A70U | ≤ 0.5
G6A A69C | 0.866
G6A C31A A37C | ≤ 0.5
G6A C11A C61A | ≤ 0.5
C5U U16A G63A | ≤ 0.5
G6A C27U C29A | ≤ 0.5
G6A G9C C31U C62U G68C | ≤ 0.5
G6A C11U C34G | 0.567
C5U U53G C62A | ≤ 0.5
G6A C27G G38C | ≤ 0.5
G6A A14G C33A G39C | ≤ 0.5
G6A A40U C55G G63C | ≤ 0.5

Variant | yeast fitness
C5U U19C G52A | 0.625
C5U U28C C29G C61U | 0.563
G6A A40U C46A | 0.657
C5U U47A G48C G51A C61A | 0.564
C5U U13C C24G U26C A37G G38U U54G C61G | ≤ 0.5
G6A C31G C34G A43U G68C A69G | ≤ 0.5
G6A A20G | 0.897
C5U U28G A42U | ≤ 0.5
C5U U32A C34A A65C | ≤ 0.5
C5U U19C C29U A42C A57G | ≤ 0.5
C5U U19C C66U | 0.82
C5U U19C C66G | 0.606
G6A C24U G67A | 0.72
G6A C11A C66U | 0.592
G6A A14C G58A | 0.613
G6A A21G | 0.965
G6A C30U A37G | ≤ 0.5
G6A C33G C34G C61A G67U | ≤ 0.5
G6A G9C C11G C34U A57U | ≤ 0.5
G6A C11A C49U A65G | ≤ 0.5
G6A C11G A37C C60A A70G | ≤ 0.5
C5U U13A C62U A65C | ≤ 0.5
G6A A21G C46A C55U G56A | ≤ 0.5
C5U U28G C30G A40C A42U | ≤ 0.5

Variant | yeast fitness
G6A C24U C61G G68U | ≤ 0.5
C5U U19A G38C C62G G68C | 0.62
C5U U16A G23A G25C | ≤ 0.5
G6A A20G A45G | 0.803
G6A A14C A42U G63C | ≤ 0.5
C5U U16A U47C | 0.785
G6A C49U | 0.959
C5U U28G A40C | 0.613
G6A C34A U47G C49G C60G | ≤ 0.5
G6A A14G C24A C31U A40U A70G | ≤ 0.5
G6A C11U G23A C46A C55A | ≤ 0.5
C5U U53G | 0.617
C5U U28G C29U G50C | ≤ 0.5
C5U U19C G67C A70U | ≤ 0.5
G6A C31U G51A | 0.599
G6A A20G A36G C49G | ≤ 0.5
G6A C22U G23C C49G U53G A57G | ≤ 0.5
G6A A37U C62U | ≤ 0.5
G6A C11A U47C | ≤ 0.5
G6A C11A A40G G56C | ≤ 0.5
G6A C22G A69C | 0.591
C5U U13C | 0.911
G6A A36C A37G G52A A70U | ≤ 0.5
C5U U16C G18A C30A G58A G68U | ≤ 0.5

Variant | yeast fitness
G6A C31U A43U | 0.529
G6A C27U A42U | ≤ 0.5
G6A A20C C61G G68C | ≤ 0.5
G6A C33U G50A G52C A65C | ≤ 0.5
C5U U13C C61U | 0.673
G6A G9C C31U | ≤ 0.5
G6A C11A U16C U32G C49G C55A | ≤ 0.5
G6A C11A U19A A69U | 0.577
G6A C46G U64A | 0.667
G6A A15U U59A G68C | ≤ 0.5
G6A C22A G23A C33U C34G G68C | ≤ 0.5
G6A C33A A37C | ≤ 0.5
G6A C11U C49G C62U | ≤ 0.5
G6A C30U G51C | ≤ 0.5
G6A A57C A65C | 0.541
G6A A57G | 0.929
G6A A57U | 0.629
G6A A57C | 0.627
G6A C27U A69U | 0.695
G6A C30A C31G G39C | 0.534
G6A A43C C62A | 0.551
C5U U47A | 1.06
G6A G9C C27A C31A | ≤ 0.5
G6A A14C G41A A42U G56A G63C | 0.665

Variant | yeast fitness
G6A C11U U13C A43G G67A | 0.58
G6A C31G G50A | 0.61
C5U U16A C33U C49A | ≤ 0.5
G6A C34G U59A | 0.547
C5U U19A G48A | 0.741
C5U U16G A40G A42U G52A | ≤ 0.5
G6A C34G C62U G68C | ≤ 0.5
G6A C66U G67A | 0.661
G6A C11U C33U U64C A70C | ≤ 0.5
C5U U16A C33U C61G A70U | ≤ 0.5
C5U U47C G51A | 0.548
C5U U19C U28A C66U G68A | ≤ 0.5
C5U U19G A37G C66U A69U | 0.547
G6A C29G A65U | ≤ 0.5
C5U U13A C29A C31G | ≤ 0.5
C5U U35C A69U | 0.536
G6A C11A C22G | ≤ 0.5
G6A A36G A43C A69C | ≤ 0.5
C5U U19C A43U | 1.09
G6A A14C A42U G56A G63C | 0.511
G6A A20G C60G | ≤ 0.5
G6A C29A C31G G67A | ≤ 0.5
G6A A20G C49A | 0.616
G6A C24U U32G A40U U64G | ≤ 0.5

Variant | yeast fitness
G6A A42C A70G | ≤ 0.5
G6A C30G | 0.711
G6A A21G G23A G58C | ≤ 0.5
G6A C11U C55U | 0.814
G6A A20U C27A A57U C62A | ≤ 0.5
G6A C29G U35G C61U | ≤ 0.5
G6A C31A G51C C55G A57U C66U | ≤ 0.5
G6A A42U C62A | 0.53
G6A A40C G41C G68C | ≤ 0.5
G6A C27G A36C A42C | 0.58
G6A C24U A37G C61G C66U A69U | ≤ 0.5
G6A C11A C24U | ≤ 0.5
C5U U32G G63C C66U | ≤ 0.5
G6A A36C A40U | ≤ 0.5
G6A C33G C34G A69U | ≤ 0.5
C5U U16G U35A | ≤ 0.5
G6A C33A U35A G68C | ≤ 0.5
C5U U35C A36G | 0.801
G6A C30U U54A | ≤ 0.5
G6A A42G | 0.848
G6A A42C | 0.894
G6A A42U | 0.784
G6A C29A U32C A42U G67A | ≤ 0.5
